Measured values reported in ChEMBL document CHEMBL3045688, “Cytotoxic and insecticidal activities of derivatives of harmine, a natural insecticidal component isolated from Peganum harmala” (2010).
In brackets after ≈: the same amount, converted by molar mass. Activity calls are given as the source filed them. The calls are words filed in the database; no cut-off is given here.

Assays:
Lipaphis erysimi [1] = experiment: Insecticidal activity against Lipaphis erysimi (mustard aphids) assessed as increase in mortality at 50 to 200 mg/L after 24 to 48 hr; format: functional, organism-based
Outline: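 Apterous adult Lipaphis erysimi reared on mustard leaves. Leaf discs carrying 30–50 aphids dipped 3 s in aqueous suspensions (10 g/L DMSO/acetone stock, 0.5% emulsifier) at 50, 100, 200 mg/L final, blotted, held at 25 ± 1 °C and 50–60% RH. Mortality scored at 24 and 48 h, corrected against solvent control. Triplicate; LC50/LC90 by probit–log concentration regression.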

Culex quinquefasciatus [2] = experiment: Insecticidal activity against fourth-instar larval stage of Culex quinquefasciatus assessed as increase in mortality at 50 to 100 mg/L after 24 hr; format: functional, organism-based
Outline: (§1)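 Early 4th-instar Culex pipiens quinquefasciatus larvae, 20 per bowl in 10 mL test solution. Compounds taken from a 10 g/L DMSO/acetone stock into water with 0.5% Tween-80 (final 1, 10, 50, 100 mg/L), held at 27 °C. Dead larvae, those unable to reach the surface on shaking, counted at 0, 2, 12 and 24 h. Abbott-corrected against solvent control, triplicate; LC50/LC90 by probit regression.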

Culex quinquefasciatus [3] = experiment: Insecticidal activity against fourth-instar larval stage of Culex quinquefasciatus assessed as increase in mortality after 2 to 24 hr; format: functional, organism-based; outline: as §1
Culex quinquefasciatus [4] = experiment: Insecticidal activity against fourth-instar larval stage of Culex quinquefasciatus assessed as mortality at 1 mg/L after 24 hr; format: functional
Outline: (§2)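 Early 4th-instar Culex pipiens quinquefasciatus from laboratory cultures, 20 per bowl in 10 mL test solution at 27 °C. Compounds from a 10 g/L DMSO–acetone stock suspended in water with 0.5% Tween-80 to 1, 10, 50 or 100 mg/L final. Dead larvae, those unable to reach the surface on shaking, counted at 0, 2, 12 and 24 h. Abbott-corrected against solvent control; triplicate; probit analysis.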

Sf9 = experiment: Cytotoxicity against Spodoptera frugiperda (fall armyworm) Sf9 cells assessed as growth inhibition at 1 to 200 mg/L after 6 to 24 hr by MTT assay; format: functional, cell-based
Outline: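 Sf9 insect cells grown at 27 °C in TC-199-MK with 10% FCS, L-glutamine and penicillin–streptomycin–neomycin. Log-phase cells exposed to compounds (DMSO stock, 1% final solvent), 6, 12 or 24 h. MTT (5 mg/mL stock) added for a further 3 h, formazan dissolved in DMSO, A570 read. Inhibition = (A control − A treated)/A control ×100. Solvent-only control, triplicate.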

Lipaphis erysimi [5] = experiment: Insecticidal activity against Lipaphis erysimi (mustard aphids) assessed as mortality at 200 mg/L after 48 hr; format: functional; conditions: in Brassica
Outline: (§3)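 Apterous adult Lipaphis erysimi reared on mustard leaves. Compounds from a 10 g/L DMSO–acetone stock suspended in water with 0.5% emulsifier to 50, 100 or 200 mg/L. Leaf discs carrying 30–50 aphids were dipped 3 s and blotted, then held at 25 ± 1 °C and 50–60% RH. Mortality scored at 24 and 48 h and corrected against solvent control. Triplicate; LC50/LC90 by probit–log concentration regression.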

Lipaphis erysimi [6] = experiment: Insecticidal activity against Lipaphis erysimi (mustard aphids) assessed as increase in mortality after 48 hr; format: functional
Lipaphis erysimi [7] = experiment: Insecticidal activity against Lipaphis erysimi (mustard aphids) assessed as mortality at 50 mg/L after 24 hr; format: functional; conditions: in Brassica; outline: as §3
Culex quinquefasciatus [8] = experiment: Insecticidal activity against fourth-instar larval stage of Culex quinquefasciatus assessed as increase in mortality after 24 hr; format: functional; outline: as §2
Culex quinquefasciatus [9] = experiment: Insecticidal activity against fourth-instar larval stage of Culex quinquefasciatus assessed as mortality at 100 mg/L after 24 hr; format: functional; outline: as §2
Culex quinquefasciatus [10] = experiment: Insecticidal activity against fourth-instar larval stage of Culex quinquefasciatus assessed as increase in mortality at 50 mg/L after 24 hr; format: functional, organism-based; outline: as §1
[11] = Cytotoxicity against Spodoptera frugiperda (fall armyworm) Sf9 cells assessed as growth inhibition at 200 mg/L after 24 hr by MTT assay; format: functional; conditions: for inhibition of growth at 200 µg/mL: Spodoptera frugiperda, Sf9, 24 h, read-out: GI
Outline: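 Sf9 cells kept at 27 °C in TC-199-MK with 10% FCS, L-glutamine and penicillin–streptomycin–neomycin. Log-phase cells in 96-well plates were exposed for 6, 12 or 24 h to compounds diluted in medium from a 1,000 mg/L DMSO stock, with 1% DMSO final; DMSO alone as control. MTT added for 3 h, formazan dissolved in DMSO, A570 read. Inhibition % = (Acontrol−Atreatment)/Acontrol×100. Run in triplicate.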

SMILES | Activity (Lipaphis erysimi [1]) | Activity (Culex quinquefasciatus [2]) | Activity (Culex quinquefasciatus [3]) | mortality at 1 µg/mL (Culex quinquefasciatus [4]) | further results
COC(=O)c1cc2c([nH]c3ccccc32)c(-c2ccc(Cl)cc2)n1 | Active | Active | Dose-dependent effect | < 34.9% | –
CC1NC(C(=O)O)Cc2c1[nH]c1ccccc21 (stereo unspecified) | Active | Active | Dose-dependent effect | < 34.9% | –
COC(=O)C1Cc2c([nH]c3ccccc23)C(C(Cl)(Cl)Cl)N1 (stereo unspecified) | Active | Active | Dose-dependent effect | < 34.9% | growth inhibition (GI) (Sf9): inactive
COC(=O)c1cc2c([nH]c3ccccc32)c(-c2ccccc2)n1 | – | – | Dose-dependent effect | < 34.9% | mortality at 200 µg/mL (Lipaphis erysimi [5]): 75.8%; LC90 (Lipaphis erysimi [6]): 418.63 µg/mL (≈ 1380 µM); LC50 (Lipaphis erysimi [6]; Lipaphis erysimi, in Brassica, 48 h): 68 µg/mL (≈ 225 µM); mortality at 50 µg/mL (Lipaphis erysimi [7]): 15.3%; LC90 (Culex quinquefasciatus [8]): 295.13 µg/mL (≈ 976 µM); LC50 (Culex quinquefasciatus [8]; Culex quinquefasciatus, Instar larval stage, 24 h): 24 µg/mL (≈ 79.3 µM); mortality at 100 µg/mL (Culex quinquefasciatus [9]): 80.5%; Activity (Culex quinquefasciatus [10]): Active
COC(=O)C1Cc2c([nH]c3ccccc23)C(c2ccccc2)N1 (stereo unspecified) | Active | Active | Dose-dependent effect | < 34.9% | –
O=C(O)C1Cc2c([nH]c3ccccc23)C(c2ccccc2)N1 (stereo unspecified) | – | – | Dose-dependent effect | < 34.9% | mortality at 200 µg/mL (Lipaphis erysimi [5]): 87.3%; LC90 (Lipaphis erysimi [6]): 240.1 µg/mL (≈ 821 µM); mortality at 50 µg/mL (Lipaphis erysimi [7]): 36.4%; LC90 (Culex quinquefasciatus [8]): 88.29 µg/mL (≈ 302 µM); mortality at 100 µg/mL (Culex quinquefasciatus [9]): 93.3%; Activity (Culex quinquefasciatus [10]): Active; inhibition of growth at 200 µg/mL [11]: 71.5%
COC(=O)c1cc2c([nH]c3ccccc32)c(-c2ccccc2O)n1 | Active | Active | Dose-dependent effect | < 34.9% | –
COc1cc(C2NC(C(=O)O)Cc3c2[nH]c2ccccc32)ccc1O (stereo unspecified) | Active | Active | Dose-dependent effect | < 34.9% | –
COC(=O)C1Cc2c([nH]c3ccccc23)CN1 (stereo unspecified) | Active | Active | Dose-dependent effect | < 34.9% | –
COC(=O)c1cc2c([nH]c3ccccc32)c(C)n1 | Active | Active | Dose-dependent effect | < 34.9% | –
COC(=O)C1Cc2c([nH]c3ccccc23)C(C)N1 (stereo unspecified) | Active | Active | Dose-dependent effect | < 34.9% | –
COC(=O)c1cc2c([nH]c3ccccc32)c(-c2c(C)nn(-c3ccccc3)c2Cl)n1 | Active | Active | Dose-dependent effect | < 34.9% | inhibition of growth at 200 µg/mL [11]: 60.9%
O=C(O)C1Cc2c([nH]c3ccccc23)CN1 (stereo unspecified) | Active | Active | Dose-dependent effect | < 34.9% | –
Cc1nc(C(=O)O)cc2c1[nH]c1ccccc12 [HARMAN-3-CARBOXYLIC ACID] | Active | Active | Dose-dependent effect | < 34.9% | –
O=C(O)C1Cc2c([nH]c3ccccc23)C(C(Cl)(Cl)Cl)N1 (stereo unspecified) | Active | Active | Dose-dependent effect | < 34.9% | –
COC(=O)C1Cc2c([nH]c3ccccc23)C(c2ccc(O)c(OC)c2)N1 (stereo unspecified) | Active | Active | Dose-dependent effect | < 34.9% | –
COc1ccc2c(c1)[nH]c1c(C)nccc12 [HARMINE] | Active | Active | – | – | mortality at 200 µg/mL (Lipaphis erysimi [5]): 49.6%; Imax [11]: 40.31%
